Most compounds without a hit are left out; they make up all but 3.7% or so of the library.
KCNQ1 block: inhibitors of human KCNQ1 potassium channel | P51787 | CHO-K1 KCNQ1, FluxOR thallium flux fluorescence; stronger effect = higher value | B-score at 10 µM | 310,000 tested, 1.3% active;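 active means compounds whose thallium flux B-score, printed positive for inhibition, exceeds three library SD while starting fluorescence stays within three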;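 further: channel opened by potassium depolarization with thallium stimulus after 20 min compound exposure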
hERG rescue: compounds protecting human hERG from proarrhythmic drug block; Q12809; CHO-hERG, FluxOR thallium flux, dofetilide IC70 present; activation (rescue from dofetilide block), less the hit threshold, % at 10 µM; 310,000 tested, 0.51% active;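 active means activation above the mean of controls blocked by dofetilide plus 5 SD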;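 further: thallium influx through hERG after potassium depolarization seen as dye fluorescence rise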
Kir21 block: inhibitors of mouse Kir2.1 inward-rectifier potassium channel | P35561 | HEK293-Kir2.1, FluxOR thallium flux fluorescence; stronger effect = lower value | B-score at 10 µM | 310,000 tested, 0.85% active | AID 1672;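 active means fluorescence ratio B-score at or below minus 3 SD of library scores, with starting-brightness B-score within 2 SD, cut at about -4.2 in these data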;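 further: channel flux triggered by added potassium and thallium sulfate stimulus; B-score of peak minus minimum fluorescence over baseline after thallium stimulus; more negative B-score means stronger Kir2.1 block with less thallium influx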
KCNK9 block: inhibitors of human KCNK9 two-pore domain potassium channel. AID 488922. B-score at 10 µM. Q9NPC2. 310,000 tested, 1.2% active. HEK293 KCNK9, FluxOR thallium flux fluorescence; stronger effect = lower value;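 active means ratio B-score over 3 SD below the library mean, with starting fluorescence within 5 SD of its mean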;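 further: negative B-score means less thallium flux so channel inhibition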
KCNQ1 act: potentiates or activates the human KCNQ1 potassium channel | P51787 | AID 2648 | 310,000 tested, 0.35% active | B-score at 10 µM | CHO-K1 KCNQ1, thallium flux FluxOR fluorescence; stronger effect = higher value;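 active means fluorescence ratio B-score, a plate-corrected score, at least three library SD, with initial intensity B-score within 5 SD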
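Schedule – 37 °C overnight plating, 90-min dark dye load, 20-min compound pretreatment · System – stable KCNQ1 CHO-K1 line · Probe or stimulus – thallium- and potassium-containing depolarizing buffer · Measured by – kinetic FluxOR fluorescence, 10 s baseline plus 110 s post-stimulus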
KCNK3 block: human KCNK3 channel inhibition, primary screen | CHO-KCNK3 thallium flux, FluxOR fluorescence; stronger effect = lower value | 340,000 tested, 0.84% active | AID 602410 | O14649 | B-score at 10 µM;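 active means B-score under library mean minus 4 SD, starting fluorescence ratio at most library mean plus 5 SD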;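 further: more negative B-score means stronger inhibition of thallium flux through KCNK3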
KCNK9 inh conf: confirmation of human KCNK9 potassium channel inhibitors; inhibition, % at 10 µM; AID 492992; HEK293 KCNK9 cells, FluxOR thallium flux fluorescence; shares compounds with KCNK9 block; 4,900 tested, 43% active;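 active means thallium signal inhibited by more than 5 SD of the compound-free buffer control wells, on both duplicate plates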;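 further: 0% = assay buffer control wells without compound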
Kir21 sel: selectivity of KCNK9 modulators against mouse Kir2.1 | AID 492993 | inhibition, % at 10 µM | shares compounds with KCNK9 block | Kir2.1 cells, FluxOR thallium flux fluorescence | 4,900 tested, 4% active;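 active means thallium signal drop more than 5 SD beyond the mean of the no-compound control wells, seen in both duplicate plates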;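 further: signal is fluorescence rise after thallium addition divided by baseline fluorescence; plate controls were assay buffer only for no effect and full block by chlorpromazine control for full effect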
HEK293 Tl ctr: second check of KCNK9 modulator effects in non-induced HEK293 cells. FluxOR thallium flux. 4,900 tested, 40% active. inhibition, % at 10 µM. shares compounds with KCNK9 block;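 active means thallium signal drop beyond 5 SD of the untreated control mean, on both duplicate plates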;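 further: plate controls were buffer only IC0 wells for no effect and SID17386958 at its maximal inhibitory level for full effect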
* marks the source's active call; other numbers are inactive results; i = inactive; nt = no result given.

SMILES	KCNQ1 block	hERG rescue	Kir21 block	KCNK9 block	KCNQ1 act	KCNK3 block	KCNK9 inh conf	Kir21 sel	HEK293 Tl ctr
COC(=O)c1cc(=O)n(CCc2ccccc2)c(=Nc2ccc(F)cc2)s1	8*	-15	-1.1	-10*	i	i	35%*	i	34%*
Cc1cccc(/C(N)=N/OC(=O)Cc2ccccc2)c1	i	-8	0.56	i	i	i	nt	nt	nt
Cc1cccc(NC(=O)CN2CCc3cc4c(cc3C2C)OCCCO4)c1 (centres undefined)	i	-13	0.81	i	i	i	i	i	i
CC(C)(C)c1cc(-c2ccco2)c(C#N)c(SCC#N)n1	i	-4	-1.6	-9.6*	i	i	i	i	31%*
C[C@@H](CSc1ccccc1)CN1CC[C@H](C(C)(C)C)CCC1=O	i	-10	-5.3*	i	i	i	i	i	i
CCCCn1cc(C(=O)c2cc(Br)ccc2O)cc(C#N)c1=O	i	-12	0	i	i	i	nt	nt	nt
CCCNC(=O)c1cc(S(=O)(=O)N2CCc3ccccc32)cn1C	i	-8	1.5	i	i	i	nt	nt	nt
COC(=O)CCCC(=O)N1CCCC(C(=O)c2ccc(OC)cc2C)C1 (centres undefined)	i	0	-0.48	i	i	i	i	i	i
COc1ccccc1-[n+]1c(C)cc(/C=C2\Sc3ccccc3N2C)cc1C	i	-46	-24	i	i	i	nt	nt	nt
O=C(CSc1nc(=O)n2ccccc2n1)NCc1ccc(F)cc1	i	-11	0.61	i	i	i	nt	nt	nt
O=C(NCc1ccco1)C1CCN(c2ccc(S(=O)(=O)N3CCOCC3)cc2[N+](=O)[O-])CC1	i	-5	0.06	-9.3*	i	i	i	i	i
COc1ccc(OC)c(CCNC(=O)c2ccc3c(c2)N(Cc2ccc(F)cc2)CCS3)c1	7*	-11	0.59	-11*	i	-10*	69%*	i	32%*
Cc1cc(-c2ccc(S(=O)(=O)N3CCN(C)CC3)s2)on1	i	-5	-0.89	i	i	i	nt	nt	nt
COc1cc(OC)nc(Oc2cccc(Cl)c2C)n1	i	-7	-0.2	i	i	i	nt	nt	nt
CC1(CCC(=O)N2CCCC(Nc3ccc(F)cc3)C2)CC1 (centres undefined)	i	-11	-6.1*	i	i	i	i	i	i
CS(=O)(=O)c1ccc(Cl)c(NC(=O)CN2C(=O)C3CCCCC3C2=O)c1 (centres undefined)	i	-11	0.91	i	i	i	nt	nt	nt
COc1ccc(C2CC(c3ccccc3)=NN2C(=O)CSc2nnnn2-c2cccc(C)c2)cc1 (centres undefined)	i	-13	1.3	i	i	i	nt	nt	nt
COc1ccc(C2CC(=O)N3CN(c4ccc(C)c(Cl)c4)CSC3=C2C#N)cc1 (centres undefined)	i	-9	0.13	i	i	i	i	i	i
Cc1nc2c(ccc3nc(NC(=O)C(c4ccccc4)c4ccccc4)sc32)s1	i	-23	-0.59	-9.8*	i	i	i	i	i
CCN(Cc1ccncc1)C(=O)C(CO)c1ccccc1 (centres undefined)	i	-3	1.9	i	i	i	nt	nt	nt
CCOC(=O)c1oc2ccccc2c1COC(=O)CNC(=O)c1ccccc1OC	i	-13	0.67	i	i	i	nt	nt	nt
